From ChEMBL document CHEMBL3352599, “Radiosynthesis and biological evaluation of a novel enoyl-ACP reductase inhibitor for Staphylococcus aureus” (Eur J Med Chem, 2014)

Columns and labels:
[1] = Drug uptake in healthy thigh of Swiss Webster thigh infected mouse model infected with methicillin-resistant Staphylococcus aureus BAA1762 at 3.7 MBq, iv after 15 mins; format: ADME, organism-based, Thigh muscle; settings: in vivo, 0.25 h
In short: (§1)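 Neutropenic mice (ip cyclophosphamide) given 5×10^5 MRSA cells into the left thigh muscle. [11C]-label given into the lateral tail vein in ethanol/saline (1/3) under isoflurane, then mice recovered and moved freely. Killed by cervical dislocation; muscle from both thighs and blood collected, weighed and well-counted. Reported as %ID/g, mean ± SD, n=3.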

[2] = Drug uptake in healthy thigh of Swiss Webster thigh infected mouse model infected with methicillin-resistant Staphylococcus aureus BAA1762 at 3.7 MBq, iv after 30 mins; format: ADME, organism-based, Thigh muscle; settings: in vivo, 0.5 h; in short: as §1
[3] = Drug uptake in healthy thigh of Swiss Webster thigh infected mouse model infected with methicillin-resistant Staphylococcus aureus BAA1762 at 3.7 MBq, iv after 45 mins; format: ADME, organism-based, Thigh muscle; settings: in vivo, 0.75 h; in short: as §1
[4] = Drug uptake in healthy thigh of Swiss Webster thigh infected mouse model infected with methicillin-resistant Staphylococcus aureus BAA1762 at 3.7 MBq, iv after 60 mins; format: ADME, organism-based, Thigh muscle; settings: in vivo, 1 h; in short: as §1
[5] = Drug uptake in infected thigh of Swiss Webster thigh infected mouse model infected with methicillin-resistant Staphylococcus aureus BAA1762 at 3.7 MBq, iv after 15 mins; format: ADME, organism-based, Thigh muscle; settings: in vivo, 0.25 h; in short: as §1
[6] = Drug uptake in infected thigh of Swiss Webster thigh infected mouse model infected with methicillin-resistant Staphylococcus aureus BAA1762 at 3.7 MBq, iv after 30 mins; format: ADME, organism-based, Thigh muscle; settings: in vivo, 0.5 h; in short: as §1
[7] = Drug uptake in infected thigh of Swiss Webster thigh infected mouse model infected with methicillin-resistant Staphylococcus aureus BAA1762 at 3.7 MBq, iv after 45 mins; format: ADME, organism-based, Thigh muscle; settings: in vivo, 0.75 h; in short: as §1
[8] = Drug uptake in infected thigh of Swiss Webster thigh infected mouse model infected with methicillin-resistant Staphylococcus aureus BAA1762 at 3.7 MBq, iv after 60 mins; format: ADME, organism-based, Thigh muscle; settings: in vivo, 1 h; in short: as §1
Blood [9] = experiment: Drug uptake in blood of Swiss Webster thigh infected mouse model infected with methicillin-resistant Staphylococcus aureus BAA1762 at 3.7 MBq, iv after 15 mins; format: ADME, organism-based; settings: in vivo, 0.25 h; in short: as §1
Blood [10] = experiment: Drug uptake in blood of Swiss Webster thigh infected mouse model infected with methicillin-resistant Staphylococcus aureus BAA1762 at 3.7 MBq, iv after 30 mins; format: ADME, organism-based; settings: in vivo, 0.5 h; in short: as §1
Blood [11] = experiment: Drug uptake in blood of Swiss Webster thigh infected mouse model infected with methicillin-resistant Staphylococcus aureus BAA1762 at 3.7 MBq, iv after 45 mins; format: ADME, organism-based; settings: in vivo, 0.75 h; in short: as §1
Blood [12] = experiment: Drug uptake in blood of Swiss Webster thigh infected mouse model infected with methicillin-resistant Staphylococcus aureus BAA1762 at 3.7 MBq, iv after 60 mins; format: ADME, organism-based; settings: in vivo, 1 h; in short: as §1
Spleen [13] = experiment: Drug uptake in spleen of healthy Swiss Webster mouse at 3.7 MBq, iv after 20 mins; format: ADME, organism-based; settings: in vivo
In short: (§2)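 Uninfected control mice. [11C]-label given into the lateral tail vein in ethanol/saline (1/3) under isoflurane, then mice recovered and moved freely. Killed by cervical dislocation; blood taken by cardiac puncture, spleen, lung, liver and kidney excised, weighed and well-counted. Reported as %ID/g, mean ± SD, n=3.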

Spleen [14] = experiment: Drug uptake in spleen of healthy Swiss Webster mouse at 3.7 MBq, iv after 40 mins; format: ADME, organism-based; settings: in vivo; in short: as §2
Spleen [15] = experiment: Drug uptake in spleen of healthy Swiss Webster mouse at 3.7 MBq, iv after 60 mins; format: ADME, organism-based; settings: in vivo, 1 h; in short: as §2
Lung [16] = experiment: Drug uptake in lung of healthy Swiss Webster mouse at 3.7 MBq, iv after 20 mins; format: ADME, organism-based; settings: in vivo; in short: as §2
Lung [17] = experiment: Drug uptake in lung of healthy Swiss Webster mouse at 3.7 MBq, iv after 40 mins; format: ADME, organism-based; settings: in vivo; in short: as §2
Lung [18] = experiment: Drug uptake in lung of healthy Swiss Webster mouse at 3.7 MBq, iv after 60 mins; format: ADME, organism-based; settings: in vivo, 1 h; in short: as §2
Liver [19] = experiment: Drug uptake in liver of healthy Swiss Webster mouse at 3.7 MBq, iv after 20 mins; format: ADME, organism-based; settings: in vivo; in short: as §2
Liver [20] = experiment: Drug uptake in liver of healthy Swiss Webster mouse at 3.7 MBq, iv after 40 mins; format: ADME, organism-based; settings: in vivo; in short: as §2
Liver [21] = experiment: Drug uptake in liver of healthy Swiss Webster mouse at 3.7 MBq, iv after 60 mins; format: ADME, organism-based; settings: in vivo, 1 h; in short: as §2
Kidney [22] = experiment: Drug uptake in kidney of healthy Swiss Webster mouse at 3.7 MBq, iv after 20 mins; format: ADME, organism-based; settings: in vivo; in short: as §2
Kidney [23] = experiment: Drug uptake in kidney of healthy Swiss Webster mouse at 3.7 MBq, iv after 40 mins; format: ADME, organism-based; settings: in vivo; in short: as §2
Kidney [24] = experiment: Drug uptake in kidney of healthy Swiss Webster mouse at 3.7 MBq, iv after 60 mins; format: ADME, organism-based; settings: in vivo, 1 h; in short: as §2
Blood [25] = experiment: Drug uptake in blood of healthy Swiss Webster mouse at 3.7 MBq, iv after 20 mins; format: ADME, organism-based; settings: in vivo; in short: as §2
Blood [26] = experiment: Drug uptake in blood of healthy Swiss Webster mouse at 3.7 MBq, iv after 40 mins; format: ADME, organism-based; settings: in vivo; in short: as §2
Blood [27] = experiment: Drug uptake in blood of healthy Swiss Webster mouse at 3.7 MBq, iv after 60 mins; format: ADME, organism-based; settings: in vivo, 1 h; in short: as §2
Spleen [28] = experiment: Drug uptake in spleen of Swiss Webster systemic infected mouse model infected with methicillin-resistant Staphylococcus aureus BAA1762 at 3.7 MBq, iv after 20 mins; format: ADME, organism-based; settings: in vivo
In short: (§3)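 Neutropenic mice (ip cyclophosphamide) infected ip with 2×10^7 MRSA cells. [11C]-label given into the lateral tail vein in ethanol/saline (1/3) under isoflurane, then mice recovered and moved freely. Killed by cervical dislocation; blood taken by cardiac puncture, organs excised, weighed and well-counted. Reported as %ID/g, mean ± SD, n=3.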

Spleen [29] = experiment: Drug uptake in spleen of Swiss Webster systemic infected mouse model infected with methicillin-resistant Staphylococcus aureus BAA1762 at 3.7 MBq, iv after 40 mins; format: ADME, organism-based; settings: in vivo; in short: as §3
Spleen [30] = experiment: Drug uptake in spleen of Swiss Webster systemic infected mouse model infected with methicillin-resistant Staphylococcus aureus BAA1762 at 3.7 MBq, iv after 60 mins; format: ADME, organism-based; settings: in vivo, 1 h; in short: as §3
Lung [31] = experiment: Drug uptake in lung of Swiss Webster systemic infected mouse model infected with methicillin-resistant Staphylococcus aureus BAA1762 at 3.7 MBq, iv after 20 mins; format: ADME, organism-based; settings: in vivo; in short: as §3
Lung [32] = experiment: Drug uptake in lung of Swiss Webster systemic infected mouse model infected with methicillin-resistant Staphylococcus aureus BAA1762 at 3.7 MBq, iv after 40 mins; format: ADME, organism-based; settings: in vivo; in short: as §3
Lung [33] = experiment: Drug uptake in lung of Swiss Webster systemic infected mouse model infected with methicillin-resistant Staphylococcus aureus BAA1762 at 3.7 MBq, iv after 60 mins; format: ADME, organism-based; settings: in vivo, 1 h; in short: as §3
Liver [34] = experiment: Drug uptake in liver of Swiss Webster systemic infected mouse model infected with methicillin-resistant Staphylococcus aureus BAA1762 at 3.7 MBq, iv after 20 mins; format: ADME, organism-based; settings: in vivo; in short: as §3
Liver [35] = experiment: Drug uptake in liver of Swiss Webster systemic infected mouse model infected with methicillin-resistant Staphylococcus aureus BAA1762 at 3.7 MBq, iv after 40 mins; format: ADME, organism-based; settings: in vivo; in short: as §3
Liver [36] = experiment: Drug uptake in liver of Swiss Webster systemic infected mouse model infected with methicillin-resistant Staphylococcus aureus BAA1762 at 3.7 MBq, iv after 60 mins; format: ADME, organism-based; settings: in vivo, 1 h; in short: as §3
Kidney [37] = experiment: Drug uptake in kidney of Swiss Webster systemic infected mouse model infected with methicillin-resistant Staphylococcus aureus BAA1762 at 3.7 MBq, iv after 20 mins; format: ADME, organism-based; settings: in vivo; in short: as §3
Kidney [38] = experiment: Drug uptake in kidney of Swiss Webster systemic infected mouse model infected with methicillin-resistant Staphylococcus aureus BAA1762 at 3.7 MBq, iv after 40 mins; format: ADME, organism-based; settings: in vivo; in short: as §3
Kidney [39] = experiment: Drug uptake in kidney of Swiss Webster systemic infected mouse model infected with methicillin-resistant Staphylococcus aureus BAA1762 at 3.7 MBq, iv after 60 mins; format: ADME, organism-based; settings: in vivo, 1 h; in short: as §3
Blood [40] = experiment: Drug uptake in blood of Swiss Webster systemic infected mouse model infected with methicillin-resistant Staphylococcus aureus BAA1762 at 3.7 MBq, iv after 20 mins; format: ADME, organism-based; settings: in vivo; in short: as §3
Blood [41] = experiment: Drug uptake in blood of Swiss Webster systemic infected mouse model infected with methicillin-resistant Staphylococcus aureus BAA1762 at 3.7 MBq, iv after 40 mins; format: ADME, organism-based; settings: in vivo; in short: as §3
Blood [42] = experiment: Drug uptake in blood of Swiss Webster systemic infected mouse model infected with methicillin-resistant Staphylococcus aureus BAA1762 at 3.7 MBq, iv after 60 mins; format: ADME, organism-based; settings: in vivo, 1 h; in short: as §3

Molecule `CCCCCCc1ccc(Oc2ccccc2[11C]#N)c(O)c1` has a Drug uptake [1] of 0.98 %ID/cc, a Drug uptake [2] of 0.63 %ID/cc and a Drug uptake [3] of 0.42 %ID/cc. It also gave a Drug uptake [4] of 0.33 %ID/cc, a Drug uptake [5] of 0.89 %ID/cc and a Drug uptake [6] of 0.54 %ID/cc. It also gave a Drug uptake [7] of 0.38 %ID/cc, a Drug uptake [8] of 0.34 %ID/cc and a Drug uptake (Blood [9]) of 0.72 %ID/cc. It also gave a Drug uptake (Blood [10]) of 0.42 %ID/cc, a Drug uptake (Blood [11]) of 0.28 %ID/cc and a Drug uptake (Blood [12]) of 0.26 %ID/cc. The Drug uptake (Spleen [13]) was 0.67 %ID/cc, the Drug uptake (Spleen [14]) was 0.37 %ID/cc and the Drug uptake (Spleen [15]) was 0.19 %ID/cc. It also gave a Drug uptake (Lung [16]) of 3.19 %ID/cc, a Drug uptake (Lung [17]) of 1.75 %ID/cc and a Drug uptake (Lung [18]) of 1.32 %ID/cc. It also gave a Drug uptake (Liver [19]) of 11.79 %ID/cc, a Drug uptake (Liver [20]) of 9.69 %ID/cc and a Drug uptake (Liver [21]) of 6.91 %ID/cc. For the same molecule, the Drug uptake (Kidney [22]) was 2.22 %ID/cc, the Drug uptake (Kidney [23]) was 1.41 %ID/cc and the Drug uptake (Kidney [24]) was 0.93 %ID/cc. The Drug uptake (Blood [25]) was 0.64 %ID/cc, the Drug uptake (Blood [26]) was 0.41 %ID/cc and the Drug uptake (Blood [27]) was 0.34 %ID/cc. The Drug uptake (Spleen [28]) was 0.71 %ID/cc, the Drug uptake (Spleen [29]) was 0.3 %ID/cc and the Drug uptake (Spleen [30]) was 0.31 %ID/cc. It also gave a Drug uptake (Lung [31]) of 3.28 %ID/cc, a Drug uptake (Lung [32]) of 1.78 %ID/cc and a Drug uptake (Lung [33]) of 2.01 %ID/cc. It also gave a Drug uptake (Liver [34]) of 11.18 %ID/cc, a Drug uptake (Liver [35]) of 5.25 %ID/cc and a Drug uptake (Liver [36]) of 7.31 %ID/cc. The Drug uptake (Kidney [37]) was 2.41 %ID/cc, the Drug uptake (Kidney [38]) was 1.15 %ID/cc and the Drug uptake (Kidney [39]) was 1.13 %ID/cc. For the same molecule, the Drug uptake (Blood [40]) was 0.67 %ID/cc, the Drug uptake (Blood [41]) was 0.38 %ID/cc and the Drug uptake (Blood [42]) was 0.44 %ID/cc.
